Assay results reported in ChEMBL document CHEMBL1157665, “Novel 4-thiazolidinone derivatives as potential antifungal and antibacterial drugs” (2010).
≈ marks a conversion by molar mass, not a printed value.

Experiments:
Staphylococcus aureus [1] = test: Antibacterial activity against Staphylococcus aureus ATCC 6538 after 24 hrs; type: functional; settings: ATCC 6538, 24 h
Outline: (§1)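 Broth microdilution MIC in 96-well plates. Compounds in LB broth with bacterial inoculum of 1.0 × 10^4 cfu per well, from suspensions adjusted with sterile saline to 1.0 × 10⁵ CFU/ml. Incubated 24 h at […] as printed. MIC taken as the lowest concentration with no visible growth under the binocular microscope. OD at 655 nm also read against blank. Streptomycin and ampicillin as positive controls. Duplicate, repeated three times.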

Bacillus cereus [2] = test: Antibacterial activity against Bacillus cereus clinical isolate after 72 hrs by serial sub-cultivation method; type: functional
Outline: (§2)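 MBC was found by serial sub-cultivation of 2 µl from the MIC wells into plates holding 100 µl broth per well, then incubation for 72 h. MBC is the lowest concentration with no visible growth, i.e. 99.5% killing of the original inoculum. Bacterial inoculum was 1.0 × 10^4 cfu per well in LB broth. Duplicate, repeated three times.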

Salmonella typhimurium [3] = test: Antibacterial activity against Salmonella Typhimurium ATCC 13311 after 72 hrs by serial sub-cultivation method; type: functional, Salmonella enterica subsp. enterica serovar Typhimurium; settings: Salmonella enterica, ATCC 13311, 72 h; outline: as §2
Listeria monocytogenes [4] = test: Antibacterial activity against Listeria monocytogenes NCTC 7973 after 72 hrs by serial sub-cultivation method; type: functional; settings: NCTC 7973, 72 h; outline: as §2
Salmonella typhimurium [5] = test: Antibacterial activity against Salmonella Typhimurium ATCC 13311 after 24 hrs; type: functional, Salmonella enterica subsp. enterica serovar Typhimurium; settings: Salmonella enterica, ATCC 13311, 24 h; outline: as §1
Bacillus cereus [6] = test: Antibacterial activity against Bacillus cereus clinical isolate after 24 hrs; type: functional; outline: as §1
Pseudomonas aeruginosa [7] = test: Antibacterial activity against Pseudomonas aeruginosa ATCC 27853 after 24 hrs; type: functional; settings: ATCC 27853, 24 h; outline: as §1
Escherichia coli [8] = test: Antibacterial activity against Escherichia coli ATCC 35210 after 24 hrs; type: functional; settings: ATCC 35210, 24 h; outline: as §1
Proteus mirabilis [9] = test: Antibacterial activity against Proteus mirabilis after 72 hrs by serial sub-cultivation method; type: functional; outline: as §2
Proteus mirabilis [10] = test: Antibacterial activity against Proteus mirabilis after 24 hrs; type: functional; outline: as §1
Listeria monocytogenes [11] = test: Antibacterial activity against Listeria monocytogenes NCTC 7973 after 24 hrs; type: functional; settings: NCTC 7973, 24 h; outline: as §1
Micrococcus flavus [12] = test: Antibacterial activity against Micrococcus flavus ATCC 10240 after 24 hrs; type: functional; settings: ATCC 10240, 24 h; outline: as §1
Escherichia coli [13] = test: Antibacterial activity against Escherichia coli ATCC 35210 after 72 hrs by serial sub-cultivation method; type: functional; settings: ATCC 35210, 72 h; outline: as §2
Micrococcus flavus [14] = test: Antibacterial activity against Micrococcus flavus ATCC 10240 after 72 hrs by serial sub-cultivation method; type: functional; settings: ATCC 10240, 72 h; outline: as §2
Pseudomonas aeruginosa [15] = test: Antibacterial activity against Pseudomonas aeruginosa ATCC 27853 after 72 hrs by serial sub-cultivation method; type: functional; settings: ATCC 27853, 72 h; outline: as §2
Staphylococcus aureus [16] = test: Antibacterial activity against Staphylococcus aureus ATCC 6538 after 72 hrs by serial sub-cultivation method; type: functional; settings: ATCC 6538, 72 h; outline: as §2
Trichoderma viride [17] = test: Antifungal activity against Trichoderma viride IAM 5061 after 72 hrs by serial sub-cultivation method; type: functional; settings: IAM 5061, 72 h
Outline: (§3)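 MFC was found by serial sub-cultivation of 2 µl into plates holding 100 µl broth per well, then incubation 72 h at 28 °C. MFC is the lowest concentration with no visible growth, taken as 99.5% killing of the original inoculum. Spore inocula came from malt agar cultures washed with 0.85% saline and 0.1% Tween 80.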

Aspergillus flavus [18] = test: Antifungal activity against Aspergillus flavus ATCC 9643 after 72 hrs by serial sub-cultivation method; type: functional; settings: ATCC 9643, 72 h; outline: as §3
Aspergillus fumigatus [19] = test: Antifungal activity against Aspergillus fumigatus plant isolate after 72 hrs by serial dilution method
Aspergillus fumigatus [20] = test: Antifungal activity against Aspergillus fumigatus plant isolate after 72 hrs by serial sub-cultivation method
Aspergillus versicolor [21] = test: Antifungal activity against Aspergillus versicolor ATCC 11730 after 72 hrs by serial dilution method; type: functional; settings: ATCC 11730, 72 h
Outline: (§4)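 Fungi were kept on malt agar at 4 °C and sub-cultured monthly. Spores were washed off the agar with sterile 0.85% saline containing 0.1% Tween 80 (v/v). Modified microdilution in 96-well plates. MIC is the lowest concentration with no visible growth under the binocular microscope. Inoculum checked on malt agar for contamination and validity.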

Trichoderma viride [22] = test: Antifungal activity against Trichoderma viride IAM 5061 after 72 hrs by serial dilution method; type: functional; settings: IAM 5061, 72 h; outline: as §4
Penicillium ochrochloron [23] = test: Antifungal activity against Penicillium ochrochloron ATCC 9112 after 72 hrs by serial sub-cultivation method; type: functional; settings: ATCC 9112, 72 h; outline: as §3
Aspergillus niger [24] = test: Antifungal activity against Aspergillus niger ATCC 6275 after 72 hrs by serial dilution method; type: functional; settings: ATCC 6275, 72 h; outline: as §4
Talaromyces funiculosus [25] = test: Antifungal activity against Penicillium funiculosum ATCC 36839 after 72 hrs by serial sub-cultivation method; type: functional; settings: ATCC 36839, 72 h; outline: as §3
Aspergillus flavus [26] = test: Antifungal activity against Aspergillus flavus ATCC 9643 after 72 hrs by serial dilution method; type: functional; settings: ATCC 9643, 72 h; outline: as §4
Fulvia fulva [27] = test: Antifungal activity against Fulvia fulva TK 5318 after 72 hrs by serial sub-cultivation method; type: functional; settings: TK 5318, 72 h; outline: as §3
Talaromyces funiculosus [28] = test: Antifungal activity against Penicillium funiculosum ATCC 36839 after 72 hrs by serial dilution method; type: functional; settings: ATCC 36839, 72 h; outline: as §4
Aspergillus niger [29] = test: Antifungal activity against Aspergillus niger ATCC 6275 after 72 hrs by serial sub-cultivation method; type: functional; settings: ATCC 6275, 72 h; outline: as §3
Aspergillus versicolor [30] = test: Antifungal activity against Aspergillus versicolor ATCC 11730 after 72 hrs by serial sub-cultivation method; type: functional; settings: ATCC 11730, 72 h; outline: as §3
Fulvia fulva [31] = test: Antifungal activity against Fulvia fulva TK 5318 after 72 hrs by serial dilution method; type: functional; settings: TK 5318, 72 h; outline: as §4
Penicillium ochrochloron [32] = test: Antifungal activity against Penicillium ochrochloron ATCC 9112 after 72 hrs by serial dilution method; type: functional; settings: ATCC 9112, 72 h; outline: as §4

MIC (Staphylococcus aureus [1]) [µM] | MIC (Salmonella typhimurium [5]) [µM] | MIC (Bacillus cereus [6]) [µM] | MIC (Pseudomonas aeruginosa [7]) [µM] | MIC (Escherichia coli [8]) [µM] | MIC (Proteus mirabilis [10]) [µM] | MIC (Listeria monocytogenes [11]) [µM] | MIC (Micrococcus flavus [12]) [µM] | SMILES | MBC (Bacillus cereus [2]) [µM] | MBC (Salmonella typhimurium [3]) [µM] | MBC (Listeria monocytogenes [4]) [µM] | MBC (Proteus mirabilis [9]) [µM] | MBC (Escherichia coli [13]) [µM] | MBC (Micrococcus flavus [14]) [µM] | MBC (Pseudomonas aeruginosa [15]) [µM] | MBC (Staphylococcus aureus [16]) [µM] | further results
248 (≈ 86.7 µg/mL) | 248 (≈ 86.7 µg/mL) | 248 (≈ 86.7 µg/mL) | 744 (≈ 260 µg/mL) | 372 (≈ 130 µg/mL) | 372 (≈ 130 µg/mL) | 372 (≈ 130 µg/mL) | 248 (≈ 86.7 µg/mL) | CC1(C)S[C@@H]2[C@H](NC(=O)[C@H](N)c3ccccc3)C(=O)N2[C@H]1C(=O)O [AMPICILLIN] | 372 (≈ 130 µg/mL) | 492 (≈ 172 µg/mL) | 744 (≈ 260 µg/mL) | 492 (≈ 172 µg/mL) | 492 (≈ 172 µg/mL) | 372 (≈ 130 µg/mL) | 1240 (≈ 433 µg/mL) | 372 (≈ 130 µg/mL) | 
23.8 (≈ 7.94 µg/mL) | 23.8 (≈ 7.94 µg/mL) | 17.9 (≈ 5.97 µg/mL) | 17.9 (≈ 5.97 µg/mL) | 23.8 (≈ 7.94 µg/mL) | 47.6 (≈ 15.9 µg/mL) | 23.8 (≈ 7.94 µg/mL) | 23.8 (≈ 7.94 µg/mL) | O=C1CS/C(=N/c2nc(C34CC5CC(CC(C5)C3)C4)cs2)N1 | 23.8 (≈ 7.94 µg/mL) | 47.6 (≈ 15.9 µg/mL) | 47.6 (≈ 15.9 µg/mL) | 71.7 (≈ 23.9 µg/mL) | 47.6 (≈ 15.9 µg/mL) | 47.6 (≈ 15.9 µg/mL) | 47.6 (≈ 15.9 µg/mL) | 47.6 (≈ 15.9 µg/mL) | MFC (Trichoderma viride [17]): 23.8 µM (≈ 7.94 µg/mL); MFC (Aspergillus flavus [18]): 23.8 µM (≈ 7.94 µg/mL); MIC (Aspergillus fumigatus [19]): 11.9 µM (≈ 3.97 µg/mL); MFC (Aspergillus fumigatus [20]): 23.8 µM (≈ 7.94 µg/mL); MIC (Aspergillus versicolor [21]): 23.8 µM (≈ 7.94 µg/mL); MIC (Trichoderma viride [22]): 11.9 µM (≈ 3.97 µg/mL); MFC (Penicillium ochrochloron [23]): 23.8 µM (≈ 7.94 µg/mL); MIC (Aspergillus niger [24]): 11.9 µM (≈ 3.97 µg/mL); MFC (Talaromyces funiculosus [25]): 23.8 µM (≈ 7.94 µg/mL); MIC (Aspergillus flavus [26]): 17.9 µM (≈ 5.97 µg/mL); MFC (Fulvia fulva [27]): 11.9 µM (≈ 3.97 µg/mL); MIC (Talaromyces funiculosus [28]): 17.9 µM (≈ 5.97 µg/mL); MFC (Aspergillus niger [29]): 23.8 µM (≈ 7.94 µg/mL); MFC (Aspergillus versicolor [30]): 33.5 µM (≈ 11.2 µg/mL); MIC (Fulvia fulva [31]): 6 µM (≈ 2 µg/mL); MIC (Penicillium ochrochloron [32]): 6 µM (≈ 2 µg/mL)
172 (≈ 100 µg/mL) | 172 (≈ 100 µg/mL) | 43 (≈ 25 µg/mL) | 172 (≈ 100 µg/mL) | 172 (≈ 100 µg/mL) | 172 (≈ 100 µg/mL) | 258 (≈ 150 µg/mL) | 86 (≈ 50 µg/mL) | CN[C@@H]1[C@H](O[C@H]2[C@H](O[C@H]3[C@H](O)[C@@H](O)[C@H](N=C(N)N)[C@@H](O)[C@@H]3N=C(N)N)O[C@@H](C)[C@]2(O)C=O)O[C@@H](CO)[C@H](O)[C@H]1O [STREPTOMYCIN] | 86 (≈ 50 µg/mL) | 344 (≈ 200 µg/mL) | 516 (≈ 300 µg/mL) | 344 (≈ 200 µg/mL) | 344 (≈ 200 µg/mL) | 172 (≈ 100 µg/mL) | 344 (≈ 200 µg/mL) | 344 (≈ 200 µg/mL) | 
